MrgX1 PAM = human MrgX1 positive allosteric modulation, primary screen; MrgX1-HEK293, Fluo-4 calcium flux, FDSS; hits give high values; Q96LB2; 0.63% of 310,000 active; AID 588675; B-score at 10 µM;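 active means plate-corrected calcium response at least 3 library SD above typical, normal starting fluorescence, not activating the receptor alone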;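 further: compound read alongside a low EC10 to EC30 dose of BAM8-22 agonist; peak minus trough fluorescence over baseline measured at the second addition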
Target sequence (Q96LB2 whole entry, looked up): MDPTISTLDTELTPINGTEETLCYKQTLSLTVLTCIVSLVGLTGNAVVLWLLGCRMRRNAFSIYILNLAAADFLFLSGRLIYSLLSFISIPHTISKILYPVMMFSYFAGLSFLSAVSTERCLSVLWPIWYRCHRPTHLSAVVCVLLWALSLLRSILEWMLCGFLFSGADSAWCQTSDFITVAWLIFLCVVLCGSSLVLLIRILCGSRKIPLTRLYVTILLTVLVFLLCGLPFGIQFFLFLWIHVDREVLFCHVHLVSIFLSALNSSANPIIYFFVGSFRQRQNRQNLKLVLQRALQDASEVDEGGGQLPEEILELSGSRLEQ
RGS4 pot = potentiators or activators of RGS4; HEK293 M3R/inducible RGS4, carbachol calcium flux Fluo4; hits give low values; B-score at 10 µM; 0.92% of 310,000 active; AID 463111;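 active means B-score of the integrated calcium signal more than 4 SD below the library mean, with starting fluorescence not abnormally high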;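 further: negative B-score means reduced calcium response which marks RGS4 activation or potentiation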
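Material: M3R-expressing HEK293 line, RGS4 induced by doxycycline | Schedule: Overnight RGS4 induction, 30 min dye load 37 °C, 20 min compound RT | Measured by: Fluo4 fluorescence kinetic imaging of calcium | Read-out: Integrated calcium ratio converted to B score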
MrgX1 antagonist = blocks BAM8-22 activation of human MrgX1 receptor | MRGX1-HEK293 calcium flux, Fluo-4, BAM8-22 antagonism; hits give low values | AID 588676 | 1.3% of 310,000 active | Q96LB2 | B-score at 10 µM;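 active means calcium-response B-score plate-corrected more than 3 library SD below zero, starting fluorescence within 5 deviations, no agonist response on first addition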;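 further: peak minus trough fluorescence over baseline after final BAM8-22 challenge near maximal dose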
RGS4 inh = human RGS4 inhibition | P49798 | HEK293 M3R/RGS4 inducible, Fluo-4 calcium flux; hits give high values; triggered by carbachol at its EC20 | B-score at 10 µM | 0.45% of 310,000 active | AID 463165;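 active means B-score, a plate-corrected calcium signal, over three deviations above library mean, with baseline fluorescence within five deviations of library mean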;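 further: RGS4 expression induced by doxycycline in cells with stable M3 receptor; B-score is computed from the integrated fluorescence ratio over baseline after carbachol; higher B-score means a larger calcium signal and so more RGS4 inhibition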
Target sequence (P49798 whole entry, looked up): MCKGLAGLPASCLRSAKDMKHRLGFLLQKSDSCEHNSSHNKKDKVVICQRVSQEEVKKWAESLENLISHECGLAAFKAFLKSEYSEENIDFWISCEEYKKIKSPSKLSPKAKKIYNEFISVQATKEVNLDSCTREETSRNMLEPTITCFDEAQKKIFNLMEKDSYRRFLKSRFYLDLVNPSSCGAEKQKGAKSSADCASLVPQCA
MrgX1 ag = human MrgX1 receptor agonism, primary screen. MrgX1-HEK293 cells, Fluo-4 calcium fluorescence, agonist mode; hits give high values. B-score at 10 µM. Q96LB2. 0.44% of 310,000 active;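 active means calcium response B-score plate-corrected fluorescence ratio at least 3 library SD, with starting fluorescence B-score inside 5 SD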
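Test system: HEK293 cells stably expressing human MrgX1 receptor; amount: 15,000 cells per well; doses: compound delivered in addition one of three; times: overnight plating before 1 h dye loading; detection: Fluo-4 NW calcium-flux fluorescence, kinetic read; read-out basis: B-scored fluorescence response ratio; controls: positive and negative controls per plate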
Large screens that a line does not name were inactive. Compounds with a hit are over-represented: about 3.5% of the library has one in this group of screens.

CCOC(=O)c1sc(=S)n(Cc2ccccc2)c1N	MrgX1 ag 47
CN1CCN(CCCNC(=O)c2ccc(/C=C3\Oc4ccccc4N(Cc4ccccc4F)C3=O)cc2)CC1	RGS4 pot -8.3
Cc1ccc(S(=O)(=O)N2[C@@H](c3cccc(Cl)c3)C(C(=O)O)=CC[C@H]2c2ccc(Cl)cc2)cc1	none (no result: RGS4 pot, RGS4 inh)
COc1cccc2c1C(=O)C=C(C)C2=O	RGS4 pot -7.1, MrgX1 antagonist -7.7
O=C(NN1C(=O)C2C(c3ccccc3)C=CC(c3ccccc3)C2C1=O)c1ccncc1 (stereo unspecified)	MrgX1 ag 28
CCOC(=O)N1CCN(C(=O)c2cc3c(-c4cccc(OC)c4)nn(C)c3s2)CC1	RGS4 pot -7.1
COc1cc(/C=C2/C(=O)c3cccc([N+](=O)[O-])c3C2=O)c(Br)cc1O	MrgX1 ag 35 (no result: RGS4 pot, RGS4 inh)
COc1cc2c(cc1OC)C(NC(=O)c1ccc(C)cc1)CC2=O (stereo unspecified)	none
Cc1cccc(CSC(=N)N)c1	none
O=C(NCC1CCCO1)C(c1ccc(F)cc1)N(CC1CCCO1)C(=O)c1ccc(-c2ccccc2)[nH]1 (stereo unspecified)	none
Cc1cccn2c(CNCC3(c4ccccc4)CCCC3)c(C(=O)N3CCOCC3)nc12	none
CN(C)/C=C1/C(=O)N(c2ccc([N+](=O)[O-])cc2)N=C1c1ccccc1	MrgX1 ag 35
CC(C)CC(NC(=O)c1ccccc1)C(=O)N/N=C/c1ccco1 (stereo unspecified)	MrgX1 ag 30
COc1ccc(/C=N\NC(=O)c2cc3c(ccc4ccccc43)o2)cc1O	RGS4 pot -7.2
COc1ccc(N2CCN(C(=O)CCC(=O)N3CC(C)Oc4ccc(C)cc43)CC2)cc1 (stereo unspecified)	none
CCNC(=S)N/N=C/c1ccc(OCC(=O)Nc2ccc(OC)cc2)c(OC)c1	none
O=C(O)C1CCN(C(=O)COc2ccc(Br)cc2)CC1	none
COc1ccccc1CCn1cnc2c3cc(C)ccc3n(C)c2c1=O	RGS4 pot -7
O=[N+]([O-])c1ccc(N/N=C/c2ccccc2O)cc1	MrgX1 antagonist -4.9
Cc1cnc(CN(C)C(=O)c2ccc3oc(Cc4ccc(Cl)cc4)nc3c2)[nH]1	RGS4 pot -7.2
Cc1cccc(NC(=O)CNC(=O)C23CC4CC(CC(Cl)(C4)C2)C3)n1	none
CN1C(=O)C(O)(CC(=O)c2ccc(F)cc2)c2cc(Br)ccc21 (stereo unspecified)	MrgX1 antagonist -5.1
Cc1ccc(-c2cc(C(=O)Nc3ccncc3)c3ccccc3n2)cc1	MrgX1 antagonist -7.6
O=C(NCCc1ccc(F)cc1)C(=O)NCC1CCCN1S(=O)(=O)c1cccs1 (stereo unspecified)	RGS4 pot -7.2
COc1ccccc1CNC(=O)C1CCN(S(=O)(=O)c2ccc3c(c2)NC(=O)CO3)CC1	none
CC(/C=N/NC(=O)CCn1nnc2ccccc21)=C\c1ccccc1	MrgX1 antagonist -7.7
CCOC(=O)N1CCN(C(=O)CSc2nc3c([nH]c4ccccc43)c(=O)n2CC)CC1	none
C=CC[N+]1(CC#Cc2ccccc2)CCCC1	none
Cc1cccc([N+](=O)[O-])c1NC(=O)CN(Cc1ccccc1)Cc1ccccc1	RGS4 pot -8.61
CCN(CC(=O)NC(C)C)C(=O)Cc1ccc(C)c(C)c1	none
Cc1noc(N)c1C1(O)C(=O)Nc2c(Cl)cc(Cl)cc21 (stereo unspecified)	none
COCCNC(=O)c1cccc(OC2CCN(C(C)COc3ccccc3)CC2)c1 (stereo unspecified)	MrgX1 ag 32
Cc1ccc(SCCNC(=O)c2ccc([N+](=O)[O-])c(C)c2)cc1	none
O=C(Nc1ccc2c(c1)OCCO2)C1CCCN(S(=O)(=O)c2cccnc2)C1 (stereo unspecified)	none
COc1ccc(C(=O)NN2CCCCC2)cc1OC	MrgX1 antagonist -5
COc1ccc(-c2nn(-c3ccccc3)cc2/C=C/C(=O)N2CCN(c3ccccn3)CC2)cc1	none
COC(=O)c1cc(S(=O)(=O)NC2CCCCC2)cn1C	none
CC1CN(c2nc3ccccc3nc2SCC(=O)Nc2cccc(C(F)(F)F)c2)CC(C)O1 (stereo unspecified)	RGS4 pot -7.6
CCOc1ccc(-c2nc3scc(-c4cccs4)c3c(=O)[nH]2)cc1	none
CCc1ccc(NC(=S)Nc2ccc3[nH]c(=O)[nH]c3c2)cc1	none
O=[N+]([O-])c1ccc(OCCO)c(P(=O)(c2ccccc2)c2ccccc2)c1	none
Cc1cc(Br)ccc1SCC(=O)OCC(=O)Nc1ncc(C(F)(F)F)cc1Cl	none
COc1ccc(C)cc1Nc1n[n+](-c2ccccc2)c(-c2ccc(N(C)C)cc2)s1	MrgX1 ag 34
CC(=O)C1=C(C)OC(N)=C(C#N)C1c1cc([N+](=O)[O-])ccc1Cl (stereo unspecified)	none
CCN(CC)c1ccc(/C=C2\SC(N)=NC2=O)cc1	MrgX1 ag 33
CCCCCCCCC/C(=N\O)c1ccccn1	RGS4 pot -10
O=S(=O)(NCCN1CCCC1)c1ccc(Br)cc1	none
Cc1ccc(S(=O)(=O)N(C)C)cc1NC(=O)C(C)Sc1ccccc1 (stereo unspecified)	none
CCOC(=O)C1=C(c2ccccc2)NC(=S)NC1c1ccc(C)c([N+](=O)[O-])c1 (stereo unspecified)	MrgX1 antagonist -4.9
COc1ccc2c(c1OC)C(=O)N1C2SC[C@H]1C(=O)NC1CCCC1 (stereo partly specified)	none
COc1ccccc1C(=O)N/C(=C\c1ccccc1)C(=O)NCc1ccco1	none
O=c1c(Cl)c2oc3ccccc3nc-2c2ccccc12	MrgX1 antagonist -5.7
O=Cc1cccc2ccc3cccc(C(=O)O)c3c12	none
Cc1nn(-c2ccccc2)c(C)c1/C=N/NC(=O)CSc1nc2ccccc2c(=O)n1-c1ccc(Br)cc1	none
COc1ccccc1CNC(=O)CN(C)S(=O)(=O)c1ccc2c(c1)c(=O)n(C)c(=O)n2C	none
CCOc1ccccc1NC(=O)c1ccc(-n2cncn2)nc1	none
COC(=O)[C@@H]1CC[C@H](C)[C@@H](c2ccc(C)cc2)N1C(=O)c1ccc(/C=N/O[C@@H](C)c2cn([C@H](CO)Cc3ccccc3)nn2)cc1	none
Cc1cc(C)c(C(=O)C(C)OC(=O)c2ccc(Cl)nc2)cc1C (stereo unspecified)	none
CCOC(=O)C(C)/C(C)=N\Nc1ccc([N+](=O)[O-])cc1[N+](=O)[O-] (stereo unspecified)	none
COc1ccccc1OCC(=O)N/N=C/c1c(O)ccc2ccccc12	RGS4 pot -7.6
COc1ccc(CCn2nnnc2CN2CCN(C(=O)c3ccco3)CC2)cc1OC	none
CCC1CCCCN1CCCNC(=O)c1cn(CC)c2ccc(S(=O)(=O)N3CCc4ccccc4C3)cc2c1=O (stereo unspecified)	RGS4 pot -9
COCCN(CCOC)c1nc(-c2ccc(Cl)cc2)nc2ccccc12	RGS4 pot -7.3
COc1ccc(CCNC(=O)C(=O)NCC2CCCN2S(=O)(=O)c2ccccc2)cc1OC (stereo unspecified)	RGS4 pot -9.4
